Drawing on ChEMBL document CHEMBL5344404, “Design and optimization of oestrogen receptor PROTACs based on 4-hydroxytamoxifen” (Eur J Med Chem, 2022), this text covers Activity and EC50 for nine compounds.

Activity calls are given as the source filed them. No cut-off for these calls is given here.

Assay [1] addresses T1, von Hippel-Lindau disease tumor suppressor/Estrogen receptor (Homo sapiens, UniProt P03372+P40337). In words: PROTAC activity at VHL E3 ligase/ERalpha in human MCF7 cells assessed as reduction in ERalpha protein level at 2500 nM pretreated with carfilzomib at 1 uM for 30 mins followed by compound addition and measured after 6 hrs by Western blot analysis. It is filed as cell-based.
Target sequence in this assay (P03372 whole entry, looked up): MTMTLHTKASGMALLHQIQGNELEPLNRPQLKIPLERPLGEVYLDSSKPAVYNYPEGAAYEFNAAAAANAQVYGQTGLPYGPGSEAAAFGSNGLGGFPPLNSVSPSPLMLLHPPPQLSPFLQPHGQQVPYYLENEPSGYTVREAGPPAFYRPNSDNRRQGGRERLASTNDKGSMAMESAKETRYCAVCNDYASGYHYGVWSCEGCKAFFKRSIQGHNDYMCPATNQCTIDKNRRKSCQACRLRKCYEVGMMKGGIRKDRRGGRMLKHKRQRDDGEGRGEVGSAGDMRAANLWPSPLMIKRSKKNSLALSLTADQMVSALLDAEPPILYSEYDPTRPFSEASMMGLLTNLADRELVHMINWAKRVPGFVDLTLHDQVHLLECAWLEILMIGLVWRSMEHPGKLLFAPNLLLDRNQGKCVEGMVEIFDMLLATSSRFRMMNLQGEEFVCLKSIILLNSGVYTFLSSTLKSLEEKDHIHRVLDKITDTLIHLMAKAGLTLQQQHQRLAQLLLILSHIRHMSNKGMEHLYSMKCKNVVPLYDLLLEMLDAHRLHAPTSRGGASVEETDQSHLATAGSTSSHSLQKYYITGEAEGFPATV
Target sequence in this assay (P40337 whole entry, looked up): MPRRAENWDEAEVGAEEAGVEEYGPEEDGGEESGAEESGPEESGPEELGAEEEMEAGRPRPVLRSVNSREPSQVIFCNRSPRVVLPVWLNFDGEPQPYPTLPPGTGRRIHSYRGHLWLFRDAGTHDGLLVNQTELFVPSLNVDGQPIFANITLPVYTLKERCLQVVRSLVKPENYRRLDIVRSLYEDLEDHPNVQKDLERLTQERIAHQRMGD

The target in assay [2] is T1, von Hippel-Lindau disease tumor suppressor/Estrogen receptor. The assay can be described thus: PROTAC activity at VHL E3 ligase/ERalpha in human MCF7 cells assessed as reduction in ERalpha protein level at 10 nM incubated for 24 hrs by Western blot analysis. It is filed as cell-based. For orientation: Immunoblotting shows a protein as a band on a membrane.
Target sequence in this assay (P03372 whole entry, looked up): as the sequence (P03372 whole entry, looked up) above
Target sequence in this assay (P40337 whole entry, looked up): as the sequence (P40337 whole entry, looked up) above
Assay [3] shares this target. The assay can be described thus: PROTAC activity at VHL E3 ligase/ERalpha in human MCF7 cells assessed as reduction in ERalpha protein level incubated for 24 hrs by Western blot analysis. It is filed as cell-based. In outline:
(§1)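 MCF-7 cells treated 24 h across a broad concentration range. ERα quantified on Western blots and normalized to GAPDH, then plotted against PROTAC concentration to give DC50 (concentration giving 50% protein degradation). Replicates: 2 biological for the CRBN series, triplicates for the VHL series.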
Target sequence in this assay (P03372 whole entry): as the sequence (P03372 whole entry, looked up) above
Target sequence in this assay (P40337 whole entry): as the sequence (P40337 whole entry, looked up) above

The target is the same in assay [4]. In words: PROTAC activity at VHL E3 ligase/ERalpha in human T47D cells assessed as reduction in ERalpha protein level at 0.01 to 10 uM incubated for 24 hrs by Western blot analysis. It is filed as cell-based. To be noted: dose 0.01-10 µM.
Target sequence in this assay (P03372 whole entry, looked up): as the sequence (P03372 whole entry, looked up) above
Target sequence in this assay (P40337 whole entry, looked up): as the sequence (P40337 whole entry, looked up) above
Assay [5] shares this target. The assay can be described thus: PROTAC activity at VHL E3 ligase/ERalpha in human MCF7 cells assessed as reduction in ERalpha protein level at 2500 nM pretreated with MLN4924 at 1 uM for 30 mins followed by compound addition and measured after 6 hrs by Western blot analysis. It is filed as cell-based.
Target sequence in this assay (P03372 whole entry, looked up): as the sequence (P03372 whole entry, looked up) above
Target sequence in this assay (P40337 whole entry, looked up): as the sequence (P40337 whole entry, looked up) above
Assay [6] shares this target. In words: PROTAC activity at VHL/ERalpha (unknown origin). It is filed as protein assay.
Target sequence in this assay (P03372 whole entry): as the sequence (P03372 whole entry, looked up) above
Target sequence in this assay (P40337 whole entry): as the sequence (P40337 whole entry, looked up) above
Assay [7] shares this target. In words: PROTAC activity at VHL E3 ligase/ERalpha in human MCF7 cells assessed as reduction in ERalpha protein level at 0.01 to 10 uM incubated for 24 hrs by Western blot analysis. It is filed as cell-based. To be noted: dose 0.01-10 µM. A digest of the protocol: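 MCF-7 cells incubated with the PROTAC at several concentrations for 24 h. Lysates analysed by immunoblotting for ERα.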
Target sequence in this assay (P03372 whole entry, looked up): as the sequence (P03372 whole entry, looked up) above
Target sequence in this assay (P40337 whole entry, looked up): as the sequence (P40337 whole entry, looked up) above

In assay [8] the target is T2, Protein cereblon/Estrogen receptor (Homo sapiens, UniProt P03372+Q96SW2). In words: PROTAC activity at CRBN/ERalpha in human MCF7 cells assessed as reduction in ERalpha protein level at 1 uM pretreated with MLN4924 at 1 uM for 1 hr followed by compound addition for 12 hrs by Western blot analysis. It is filed as cell-based. In outline: (§2)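 Rescue assay in MCF-7 cells. Cells pre-treated 1 h with bortezomib 1 µM or MLN4924 1 µM, then given the PROTAC at 1 µM for 12 h. ERα read by immunoblot.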
Target sequence in this assay (P03372 whole entry, looked up): as the sequence (P03372 whole entry, looked up) above
Target sequence in this assay (Q96SW2 whole entry, looked up): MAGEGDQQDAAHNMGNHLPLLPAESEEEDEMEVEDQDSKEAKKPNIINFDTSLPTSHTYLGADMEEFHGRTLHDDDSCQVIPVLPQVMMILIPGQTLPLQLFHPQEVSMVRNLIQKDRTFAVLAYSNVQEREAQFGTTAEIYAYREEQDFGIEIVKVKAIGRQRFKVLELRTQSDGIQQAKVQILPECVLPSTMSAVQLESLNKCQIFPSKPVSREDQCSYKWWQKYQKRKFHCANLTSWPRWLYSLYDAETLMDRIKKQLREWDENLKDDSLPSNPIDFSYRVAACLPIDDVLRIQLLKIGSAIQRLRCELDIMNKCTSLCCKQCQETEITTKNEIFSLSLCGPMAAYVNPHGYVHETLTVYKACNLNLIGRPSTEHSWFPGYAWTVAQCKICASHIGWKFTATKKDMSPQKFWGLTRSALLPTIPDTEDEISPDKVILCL

Assay [9] has as its target T2, Protein cereblon/Estrogen receptor. The assay can be described thus: PROTAC activity at CRBN/ERalpha in human MCF7 cells assessed as reduction in ERalpha protein level at 1 uM pretreated with bortezomib at 1 uM for 1 hr followed by compound addition for 12 hrs by Western blot analysis. It is filed as cell-based. In outline: as §2
Target sequence in this assay (P03372 whole entry, looked up): as the sequence (P03372 whole entry, looked up) above
Target sequence in this assay (Q96SW2 whole entry, looked up): as the sequence (Q96SW2 whole entry, looked up) above
Assay [10] shares this target. The assay can be described thus: PROTAC activity at CRBN/ERalpha in human MCF7 cells assessed as reduction in ERalpha protein level at 1 uM measured after 1 to 12 hrs by Western blot analysis. It is filed as cell-based. To be noted: time 1-12 hrs. In outline:
(§3)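 MCF-7 cells given the PROTAC at 1 µM for periods of 1–48 h, with DMSO controls held 48 h. Cell lysates immunoblotted for ERα.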
Target sequence in this assay (P03372 whole entry, looked up): as the sequence (P03372 whole entry, looked up) above
Target sequence in this assay (Q96SW2 whole entry, looked up): as the sequence (Q96SW2 whole entry, looked up) above

Assay [11] shares this target. The assay can be described thus: PROTAC activity at CRBN/ERalpha in human MCF7 cells assessed as reduction in ERalpha protein level at 1 to 5 uM incubated for 24 hrs by Western blot analysis. It is filed as cell-based. To be noted: dose 1-5 µM. A digest of the protocol: (§4)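 MCF-7 breast cancer cells exposed to the PROTAC over a concentration series for 24 h. ERα in cell lysates then assessed by immunoblotting.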
Target sequence in this assay (P03372 whole entry, looked up): as the sequence (P03372 whole entry, looked up) above
Target sequence in this assay (Q96SW2 whole entry, looked up): as the sequence (Q96SW2 whole entry, looked up) above

Assay [12] has the same target. In words: PROTAC activity at CRBN/ERalpha in human MCF7 cells assessed as reduction in ERalpha protein level incubated for 24 hrs by Western blot analysis. It is filed as cell-based. In outline: as §1
Target sequence in this assay (P03372 whole entry): as the sequence (P03372 whole entry, looked up) above
Target sequence in this assay (Q96SW2 whole entry): as the sequence (Q96SW2 whole entry, looked up) above
Assay [13] has the same target. In words: PROTAC activity at CRBN/ERalpha in human MCF7 cells assessed as reduction in ERalpha protein level at 1 uM measured after 24 hrs by Western blot analysis. It is filed as cell-based. A digest of the protocol:
as §3
Target sequence in this assay (P03372 whole entry, looked up): as the sequence (P03372 whole entry, looked up) above
Target sequence in this assay (Q96SW2 whole entry, looked up): as the sequence (Q96SW2 whole entry, looked up) above

The target is the same in assay [14]. In words: PROTAC activity at CRBN/ERalpha in human MCF7 cells assessed as reduction in ERalpha protein level at 5 to 10 uM measured after 24 hrs by Western blot analysis. It is filed as cell-based. To be noted: dose 5-10 µM. In outline:
as §4
Target sequence in this assay (P03372 whole entry, looked up): as the sequence (P03372 whole entry, looked up) above
Target sequence in this assay (Q96SW2 whole entry, looked up): as the sequence (Q96SW2 whole entry, looked up) above

Assay [15] deals with Estrogen receptor/E3 ubiquitin-protein ligase XIAP (Homo sapiens, UniProt P03372+P98170). In words: PROTAC activity at XIAP/ERalpha (unknown origin). It is filed as protein assay.
Sequence of Estrogen receptor/E3 ubiquitin-protein ligase XIAP (P03372 whole entry): as the sequence (P03372 whole entry, looked up) above
Sequence of Estrogen receptor/E3 ubiquitin-protein ligase XIAP (P98170 whole entry): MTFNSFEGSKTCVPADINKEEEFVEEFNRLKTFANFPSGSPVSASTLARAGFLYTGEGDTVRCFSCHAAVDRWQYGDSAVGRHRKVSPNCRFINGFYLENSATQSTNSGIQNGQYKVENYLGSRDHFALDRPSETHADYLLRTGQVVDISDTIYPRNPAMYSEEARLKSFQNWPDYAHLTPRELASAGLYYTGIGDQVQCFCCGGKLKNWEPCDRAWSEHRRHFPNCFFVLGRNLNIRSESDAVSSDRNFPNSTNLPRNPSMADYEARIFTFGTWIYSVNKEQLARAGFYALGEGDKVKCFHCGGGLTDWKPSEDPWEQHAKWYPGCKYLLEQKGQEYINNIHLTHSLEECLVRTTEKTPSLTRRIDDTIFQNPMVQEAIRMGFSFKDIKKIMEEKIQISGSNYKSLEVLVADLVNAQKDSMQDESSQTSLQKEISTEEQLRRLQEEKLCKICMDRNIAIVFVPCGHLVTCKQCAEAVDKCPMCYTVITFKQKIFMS

As usually defined, the EC50 is the concentration giving half of the maximal effect. As for `CC/C(=C(\c1ccc(O)cc1)c1ccc(OCCN(C)C(=O)CCc2cn(CCCCCC(=O)N[C@H](C(=O)N3C[C@H](O)C[C@H]3C(=O)N[C@@H](C)c3ccc(-c4scnc4C)cc3)C(C)(C)C)nn2)cc1)c1ccccc1`, the result in assay [1] and in [5] was inactive. For the same compound, the result in assay [2] and in assay [4] was Active. The EC50 in assay [3] is 5.3 nM.
On to `CC[C@H](C)[C@H](NC(=O)[C@H](Cc1ccc(O)cc1)NC(=O)[C@@H]1CC(O)CN1C(=O)[C@H](C)NC(=O)[C@H](CC(C)C)NC(=O)CCCCCCC(=O)NCC(=O)OC1CC[C@H]2[C@@H]3CCc4cc(O)ccc4[C@H]3CC[C@]12C)C(=O)O` (some centres not stated), for which the EC50 in assay [6] came to 16000 nM.
As to `CC/C(=C(\c1ccc(O)cc1)c1ccc(OCCN(C)C(=O)CCc2cn(CCCC(=O)N[C@H](C(=O)N3C[C@@H](O)C[C@H]3C(=O)N[C@@H](C)c3ccc(-c4scnc4C)cc3)C(C)(C)C)nn2)cc1)c1ccccc1`, in assay [7], the result was inactive.
Consider `CC/C(=C(\c1ccc(O)cc1)c1ccc(OCCN(C)C(=O)CCc2cn(CCOCCOCCOCCNc3cccc4c3C(=O)N(C3CCC(=O)NC3=O)C4=O)nn2)cc1)c1ccccc1` (configuration not stated), for which the result in assay [8], in assay [9] and in [10] was inactive. The result in assay [11] was Active. In addition, the concentration giving a half-maximal response (EC50) in assay [12] came out at 11.9 nM.
As for `CC/C(=C(\c1ccc(O)cc1)c1ccc(OCCN(C)C(=O)CCc2cn(CCOCCNc3cccc4c3C(=O)N(C3CCC(=O)NC3=O)C4=O)nn2)cc1)c1ccccc1` (configuration not stated), the result in assay [11] was Active.
For the compound `CC/C(=C(\c1ccc(O)cc1)c1ccc(OCCN(C)C(=O)CCc2cn(CCOCCOCCOCCNc3cccc4c3C(=O)N(C3CCC(=O)N(C)C3=O)C4=O)nn2)cc1)c1ccccc1` (configuration not stated), in assay [13], the result was inactive. For the same compound, in [14], the outcome was Active.
On to `CC/C(=C(\c1ccc(O)cc1)c1ccc(OCCN(C)C(=O)CCc2cn(CCCC(=O)N[C@H](C(=O)N3C[C@H](O)C[C@H]3C(=O)N[C@@H](C)c3ccc(-c4scnc4C)cc3)C(C)(C)C)nn2)cc1)c1ccccc1`, for which the result in assay [1] and in [5] was inactive. Moreover, the outcome in [2] and in assay [4] was Active. Also, the half-maximal effective concentration (EC50) in [3] was determined as 4.5 nM.
In the case of `CNCC(=O)N[C@H](C(=O)N1Cc2cc(OCCOCCOCCOCCOc3ccc(Oc4c(-c5ccc(O)cc5)sc5cc(O)ccc45)cc3)ccc2C[C@H]1C(=O)N[C@@H]1CCCc2ccccc21)C(C)(C)C`, the EC50 in assay [15] was < 1000 nM.
With `CC/C(=C(\c1ccc(O)cc1)c1ccc(OCCN(C)C(=O)COCCOCCOCCOc2cccc(C(=O)c3csc([C@@H]4CCCN4C(=O)[C@@H](NC(=O)[C@H](C)NC)C4CCCCC4)n3)c2)cc1)c1ccccc1`, in assay [15], it took 10 nM to reach a half-maximal effect (EC50).
